ChEMBL document CHEMBL1147968, “Novel lbeta-methylcarbapenems having cyclic sulfonamide moieties: synthesis and evaluation of in vitro antibacterial activity” (2007)
Values after ≈ are worked out from the molar mass of the structure shown.

What was measured:
Type in all cases: functional
Staphylococcus = assay: Antibacterial activity against coagulase negative Staphylococcus after 18 to 24 hrs by agar dilution method
Summary of the method: (§1)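 Agar dilution on test agar holding serial twofold dilutions of compound. Overnight tryptosoy broth cultures were diluted in the same broth to about 10⁶ cells/mL and spotted with an inoculating device. Plates were incubated at 37 °C for 18–20 h.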

Streptococcus agalactiae = assay: Antibacterial activity against Streptococcus agalactiae 32 after 18 to 24 hrs by agar dilution method
Summary of the method: (§2)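 MICs were determined by agar dilution on test agar. An overnight tryptosoy broth culture was diluted in the same broth to about 10⁶ cells/mL and spotted with an inoculating device onto agar containing serial twofold dilutions of compound. Plates were incubated at 37 °C for 18–20 h, and the MIC was the lowest concentration with no visible growth.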

Streptococcus pneumoniae = assay: Antibacterial activity against Streptococcus pneumoniae 0025 after 18 to 24 hrs by agar dilution method; summary of the method: as §2
Streptococcus pyogenes = assay: Antibacterial activity against Streptococcus pyogenes 9889 after 18 to 24 hrs by agar dilution method; summary of the method: as §1
Citrobacter freundii = assay: Antibacterial activity against Citrobacter freundii 323 after 18 to 24 hrs by agar dilution method; summary of the method: as §2
Enterococcus faecalis = assay: Antibacterial activity against Enterococcus faecalis 2347 after 18 to 24 hrs by agar dilution method; summary of the method: as §2
Klebsiella pneumoniae = assay: Antibacterial activity against Klebsiella pneumoniae 523 after 18 to 24 hrs by agar dilution method; summary of the method: as §2
Escherichia coli = assay: Antibacterial activity against Escherichia coli 04 after 18 to 24 hrs by agar dilution method; summary of the method: as §2
Serratia marcescens = assay: Antibacterial activity against Serratia marcescens 3349 after 18 to 24 hrs by agar dilution method; summary of the method: as §2
Pseudomonas aeruginosa = assay: Antibacterial activity against Pseudomonas aeruginosa 5455 after 18 to 24 hrs by agar dilution method; summary of the method: as §2
Staphylococcus aureus = assay: Antibacterial activity against Staphylococcus aureus 1218 after 18 to 24 hrs by agar dilution method; summary of the method: as §2
Haemophilus influenzae = assay: Antibacterial activity against Haemophilus influenzae 1210 after 18 to 24 hrs by agar dilution method; summary of the method: as §2
Enterobacter cloacae = assay: Antibacterial activity against Enterobacter cloacae 34 after 18 to 24 hrs by agar dilution method; summary of the method: as §2
Acinetobacter baumannii = assay: Antibacterial activity against Acinetobacter baumannii 2289 after 18 to 24 hrs by agar dilution method; summary of the method: as §2

Row | MIC (Staphylococcus) [µg/mL] | MIC (Streptococcus agalactiae) [µg/mL] | MIC (Streptococcus pneumoniae) [µg/mL] | MIC (Streptococcus pyogenes) [µg/mL] | MIC (Citrobacter freundii) [µg/mL] | MIC (Enterococcus faecalis) [µg/mL] | MIC (Klebsiella pneumoniae) [µg/mL] | MIC (Escherichia coli) [µg/mL] | MIC (Serratia marcescens) [µg/mL] | MIC (Pseudomonas aeruginosa) [µg/mL] | MIC (Staphylococcus aureus) [µg/mL] | MIC (Haemophilus influenzae) [µg/mL] | MIC (Enterobacter cloacae) [µg/mL] | MIC (Acinetobacter baumannii) [µg/mL] | SMILES
1 | 0.098 (≈ 0.219 µM) | 0.02 (≈ 0.0448 µM) | 0.02 (≈ 0.0448 µM) | 0.01 (≈ 0.0224 µM) | 0.049 (≈ 0.11 µM) | 6.25 (≈ 14 µM) | 0.049 (≈ 0.11 µM) | 0.049 (≈ 0.11 µM) | 0.049 (≈ 0.11 µM) | 0.781 (≈ 1.75 µM) | 3.12 (≈ 6.99 µM) | 6.25 (≈ 14 µM) | 0.049 (≈ 0.11 µM) | 12.5 (≈ 28 µM) | C[C@@H](O)C1C(=O)N2C(C(=O)O)=C(S[C@@H]3CN[C@H](CN4CCNS4(=O)=O)C3)[C@H](C)C12 (stereo not given in full)
2 | 0.098 (≈ 0.219 µM) | 0.02 (≈ 0.0447 µM) | 0.013 (≈ 0.029 µM) | 0.02 (≈ 0.0447 µM) | 0.195 (≈ 0.436 µM) | 6.25 (≈ 14 µM) | 0.098 (≈ 0.219 µM) | 0.049 (≈ 0.109 µM) | 0.198 (≈ 0.442 µM) | 12.5 (≈ 27.9 µM) | 3.12 (≈ 6.97 µM) | 6.25 (≈ 14 µM) | 0.098 (≈ 0.219 µM) | 12.5 (≈ 27.9 µM) | C[C@@H](O)C1C(=O)N2C(C(=O)O)=C(S[C@@H]3CN[C@H](CN4CCOS4(=O)=O)C3)[C@H](C)C12 (stereo not given in full)

The remaining lines, values behind:

Row | SMILES | MIC (Staphylococcus) [µg/mL] | MIC (Streptococcus agalactiae) [µg/mL] | MIC (Streptococcus pneumoniae) [µg/mL] | MIC (Streptococcus pyogenes) [µg/mL] | MIC (Citrobacter freundii) [µg/mL] | MIC (Enterococcus faecalis) [µg/mL] | MIC (Klebsiella pneumoniae) [µg/mL] | MIC (Escherichia coli) [µg/mL] | MIC (Serratia marcescens) [µg/mL] | MIC (Pseudomonas aeruginosa) [µg/mL] | MIC (Staphylococcus aureus) [µg/mL] | MIC (Haemophilus influenzae) [µg/mL] | MIC (Enterobacter cloacae) [µg/mL] | MIC (Acinetobacter baumannii) [µg/mL]
3 | CCN1CCN(C[C@@H]2C[C@H](SC3=C(C(=O)O)N4C(=O)C([C@@H](C)O)C4[C@H]3C)CN2)S1(=O)=O (stereo not given in full) | 0.198 (≈ 0.417 µM) | 0.04 (≈ 0.0843 µM) | 0.04 (≈ 0.0843 µM) | 0.02 (≈ 0.0421 µM) | 0.098 (≈ 0.206 µM) | 6.25 (≈ 13.2 µM) | 0.198 (≈ 0.417 µM) | 0.098 (≈ 0.206 µM) | 0.098 (≈ 0.206 µM) | 12.5 (≈ 26.3 µM) | 25 (≈ 52.7 µM) | 12.5 (≈ 26.3 µM) | 0.098 (≈ 0.206 µM) | 25 (≈ 52.7 µM)
4 | CC1CN(C[C@@H]2C[C@H](SC3=C(C(=O)O)N4C(=O)C([C@@H](C)O)C4[C@H]3C)CN2)S(=O)(=O)N1 (stereo not given in full) | 0.391 (≈ 0.849 µM) | 0.04 (≈ 0.0868 µM) | 0.04 (≈ 0.0868 µM) | 0.04 (≈ 0.0868 µM) | 0.198 (≈ 0.43 µM) | 25 (≈ 54.3 µM) | 0.198 (≈ 0.43 µM) | 0.198 (≈ 0.43 µM) | 0.195 (≈ 0.423 µM) | 25 (≈ 54.3 µM) | 25 (≈ 54.3 µM) | 12.5 (≈ 27.1 µM) | 0.195 (≈ 0.423 µM) | 25 (≈ 54.3 µM)
5 | C[C@@H](O)C1C(=O)N2C(C(=O)O)=C(S[C@@H]3CN[C@H](CN4CCCNS4(=O)=O)C3)[C@H](C)C12 (stereo not given in full) | 0.098 (≈ 0.213 µM) | 0.01 (≈ 0.0217 µM) | 0.02 (≈ 0.0434 µM) | 0.01 (≈ 0.0217 µM) | 0.049 (≈ 0.106 µM) | 6.25 (≈ 13.6 µM) | 0.049 (≈ 0.106 µM) | 0.049 (≈ 0.106 µM) | 0.198 (≈ 0.43 µM) | 1.56 (≈ 3.39 µM) | 6.25 (≈ 13.6 µM) | 6.25 (≈ 13.6 µM) | 0.049 (≈ 0.106 µM) | 6.25 (≈ 13.6 µM)
